Results on 17 molecules are retold here after ChEMBL document CHEMBL1153919, “Pyrano[2,3-e]isoindol-2-ones, new angelicin heteroanalogues” (Bioorg Med Chem Lett, 2009).

As a reminder, the IC50 is the concentration that inhibits the measured activity by half. A higher IC50 goes with lower potency.

Assay [1] deals with K562. Description: Cytotoxicity against human K562 cells after 72 hrs by MTT assay. Type of assay: functional, cell-based. The conditions noted are these: K562, 72 h. (In general: Tetrazolium dyes change colour on reduction, which living cells bring about.)
The nature of assay [2]: Cytotoxicity against human NCTC-2544 cells after 72 hrs by MTT assay. The conditions noted are these: NCTC-2544, 72 h. It is filed as cell-based.
For assay [3], the system named is K562. Description: Phototoxicity against human K562 cells exposed to irradiation with 2.5 J/cm'2 UVA light prior to 72 hrs drug exposure by MTT assay. The conditions noted are these: K562, light or radiation study. It is filed as functional, cell-based. In outline: (§1)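 Phototoxicity panel: NCTC-2544 keratinocytes, LoVo adenocarcinoma, K562 and Jurkat leukemia cells. Cells with compound received UVA at 2.5 or 3.75 J/cm2. Cell growth was measured by MTT after 72 h of exposure. IC50 is the concentration inhibiting growth by 50%.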

Assay [4] in a line: Phototoxicity against human NCTC-2544 cells exposed to irradiation with 3.75 J/cm'2 UVA light prior to 72 hrs drug exposure by MTT assay. It is filed as cell-based. The conditions noted are these: NCTC-2544, light or radiation study. The essentials: as §1
In assay [5] the test system is Jurkat. Description: Phototoxicity against human Jurkat cells exposed to irradiation with 3.75 J/cm'2 UVA light prior to 72 hrs drug exposure by MTT assay. Type of assay: functional, cell-based. The conditions noted are these: light or radiation study. In outline:
as §1

Assay [6] has as its system LoVo. As to the kind of experiment: Phototoxicity against human LoVo cells exposed to irradiation with 2.5 J/cm'2 UVA light prior to 72 hrs drug exposure by MTT assay. Type of assay: functional, cell-based. The conditions noted are these: light or radiation study. In outline:
as §1

The subject of assay [7] is LoVo. Description: Cytotoxicity against human LoVo cells after 72 hrs by MTT assay. Type of assay: functional, cell-based.
For assay [8], the system named is Jurkat. Description: Cytotoxicity against human Jurkat cells after 72 hrs by MTT assay. It is filed as functional, cell-based.
Assay [9] relates to Jurkat. Description: Phototoxicity against human Jurkat cells exposed to irradiation with 2.5 J/cm'2 UVA light prior to 72 hrs drug exposure by MTT assay. The conditions noted are these: light or radiation study. Type of assay: functional, cell-based. The essentials: as §1
Assay [10] can be described thus: Phototoxicity against human NCTC-2544 cells exposed to irradiation with 2.5 J/cm'2 UVA light prior to 72 hrs drug exposure by MTT assay. The conditions noted are these: NCTC-2544, light or radiation study. Type of assay: cell-based. In outline:
as §1

Assay [11] concerns LoVo. As to the kind of experiment: Phototoxicity against human LoVo cells exposed to irradiation with 3.75 J/cm'2 UVA light prior to 72 hrs drug exposure by MTT assay. It is filed as functional, cell-based. The conditions noted are these: light or radiation study. The essentials: as §1
The test system of assay [12] is K562. Description: Phototoxicity against human K562 cells exposed to irradiation with 3.75 J/cm'2 UVA light prior to 72 hrs drug exposure by MTT assay. Type of assay: functional, cell-based. The conditions noted are these: K562, light or radiation study. In outline:
as §1

Turning to `Cn1cc2c(c1)-c1oc(=O)ccc1CC2`, the IC50 (in the assay with K562 [1]; in assay [2]; in the assay on K562 [3]; in assay [4]; in the assay with Jurkat [5]; in the assay on LoVo [6]) was over 20 µM each time. Besides, the IC50 (in the assay with LoVo [7]; in the assay with Jurkat [8]; in the assay with Jurkat [9]; in [10]; in the assay with LoVo [11]; with K562 [12]) was over 20 µM throughout.

Regarding `CCOC(=O)c1cc2c(oc1=O)-c1cn(Cc3ccccc3)cc1CC2`, the 50% inhibitory concentration (IC50) (with K562 [1]; in assay [2]; in the assay with K562 [3]; in assay [4]; in the assay on Jurkat [5]; in the assay with LoVo [6]) was over 20 µM throughout. Also, the IC50 (in the assay on LoVo [7]; in the assay on Jurkat [8]; in the assay with Jurkat [9]; in assay [10]; with LoVo [11]; in the assay on K562 [12]) was over 20 µM in each case.

`CCOC(=O)c1c2c(c(C)n1Cc1ccc(OC)cc1)-c1oc(=O)c(C(=O)OC)cc1CC2`: the IC50 was over 20 µM in the assay with K562 [1]; over 20 µM in assay [2]; over 20 µM with K562 [3]; over 20 µM in [4]; 11.8 µM with Jurkat [5]; over 20 µM in the assay on LoVo [6]. The IC50 with LoVo [7] is over 20 µM; in the assay on Jurkat [8], over 20 µM; in the assay on Jurkat [9], over 20 µM; in assay [10], over 20 µM; in the assay on LoVo [11], over 20 µM; in the assay on K562 [12], 12.6 µM.

Consider `CCOC(=O)c1cc2c(oc1=O)-c1cn(-c3ccccc3)cc1CC2`, for which the IC50 (in the assay on K562 [1]; in assay [2]; in the assay with K562 [3]; in [4]; with Jurkat [5]; in the assay on LoVo [6]) was over 20 µM in each case. The IC50 (in the assay on LoVo [7]; in the assay with Jurkat [8]; in the assay on Jurkat [9]; in [10]; in the assay with LoVo [11]; in the assay with K562 [12]) was over 20 µM each time.

For `CCOC(=O)c1cc2ccc3c(C(=O)OCC)n(C)c(C)c3c2oc1=O`, the half-inhibitory concentration (IC50) with K562 [1] is over 20 µM; in assay [2] it was over 20 µM; in the assay on K562 [3], over 20 µM; in assay [4], over 20 µM; with Jurkat [5], over 20 µM; with LoVo [6], 16.2 µM. In addition, the 50% inhibitory concentration (IC50) was over 20 µM with LoVo [7]; over 20 µM in the assay on Jurkat [8]; over 20 µM with Jurkat [9]; over 20 µM in assay [10]; 6.7 µM in the assay on LoVo [11]; over 20 µM with K562 [12].

Take `CCOC(=O)c1cc2c(oc1=O)-c1c(c(C(=O)OCC)n(C)c1C)CC2`: the concentration for half-maximal inhibition (IC50) in the assay with K562 [1] is over 20 µM; in assay [2] it was over 20 µM; in the assay with K562 [3], 13.9 µM; in [4], over 20 µM; with Jurkat [5], 15.2 µM; with LoVo [6], over 20 µM. The IC50 is over 20 µM in the assay on LoVo [7]; over 20 µM in the assay on Jurkat [8]; 15.4 µM with Jurkat [9]; over 20 µM in [10]; 11.1 µM in the assay with LoVo [11]; 13.1 µM in the assay with K562 [12].

Turning to `CCOC(=O)c1c2c(c(C)n1Cc1ccc(C)cc1)-c1oc(=O)c(C(=O)OC)cc1CC2`, the 50% inhibitory concentration (IC50) in the assay on K562 [1] is over 20 µM; in assay [2] it was over 20 µM; in the assay with K562 [3] it was over 20 µM; in [4] it was over 20 µM; with Jurkat [5] it was 17.8 µM; in the assay on LoVo [6], over 20 µM. The IC50 was over 20 µM in the assay with LoVo [7]; over 20 µM in the assay on Jurkat [8]; over 20 µM with Jurkat [9]; over 20 µM in [10]; over 20 µM with LoVo [11]; 16.6 µM in the assay with K562 [12].

Turning to `CCOC(=O)c1cc2c(oc1=O)-c1c(c(C(=O)OCC)n(Cc3ccc(OC)cc3)c1C)CC2`, the IC50 was over 20 µM in the assay with K562 [1]; over 20 µM in assay [2]; over 20 µM with K562 [3]; over 20 µM in [4]; 13.5 µM with Jurkat [5]; over 20 µM with LoVo [6]. In addition, the IC50 is over 20 µM in the assay on LoVo [7]; over 20 µM with Jurkat [8]; over 20 µM in the assay with Jurkat [9]; over 20 µM in assay [10]; over 20 µM in the assay on LoVo [11]; 14 µM with K562 [12].

For the molecule `COc1c2occc2cc2ccc(=O)oc12` [METHOXSALEN], the half-inhibitory concentration (IC50) is over 20 µM with K562 [1]; over 20 µM in assay [2]; over 20 µM in the assay with LoVo [7]; over 20 µM in the assay with Jurkat [8]; 5.5 µM in [10].

On to `O=c1ccc2c(o1)-c1cn(Cc3ccccc3)cc1CC2`, for which the IC50 (in the assay on K562 [1]; in assay [2]; with K562 [3]; in assay [4]; in the assay with Jurkat [5]; with LoVo [6]) was over 20 µM throughout. For the same molecule, the IC50 (in the assay with LoVo [7]; in the assay on Jurkat [8]; in the assay with Jurkat [9]; in assay [10]; with LoVo [11]; with K562 [12]) was over 20 µM each time.

Turning to `Cn1cc2c(c1)-c1oc(=O)c(C(=O)O)cc1CC2`, the IC50 (in the assay with K562 [1]; in assay [2]; with K562 [3]; in [4]; in the assay on Jurkat [5]; with LoVo [6]) was over 20 µM throughout. The half-inhibitory concentration (IC50) (in the assay on LoVo [7]; in the assay with Jurkat [8]; in the assay with Jurkat [9]; in assay [10]; in the assay with LoVo [11]; in the assay on K562 [12]) was over 20 µM each time.

As to `CCOC(=O)c1cc2ccc3c(C(=O)OCC)[nH]c(C)c3c2oc1=O`, the IC50 (in the assay with K562 [1]; in assay [2]; in the assay with K562 [3]; in assay [4]; with Jurkat [5]; in the assay with LoVo [6]) was over 20 µM in each case. Moreover, the concentration for half-maximal inhibition (IC50) in the assay on LoVo [7] is over 20 µM; with Jurkat [8] it was over 20 µM; in the assay with Jurkat [9], over 20 µM; in [10] it was over 20 µM; with LoVo [11], 17.8 µM; in the assay on K562 [12], over 20 µM.

Consider `CCOC(=O)c1cc2c(oc1=O)-c1c(cn(Cc3ccccc3)c1C)CC2`, for which the IC50 (in the assay on K562 [1]; in assay [2]; in the assay with K562 [3]; in assay [4]; with Jurkat [5]; in the assay on LoVo [6]) was over 20 µM in each case. Also, the IC50 (in the assay on LoVo [7]; in the assay on Jurkat [8]; in the assay with Jurkat [9]; in assay [10]; with LoVo [11]; in the assay on K562 [12]) was over 20 µM throughout.

Consider `CCOC(=O)c1cc2c(oc1=O)-c1cn(C)cc1CC2`, for which the half-maximal inhibitory concentration (IC50) (in the assay with K562 [1]; in assay [2]; in the assay on K562 [3]; in assay [4]; in the assay with Jurkat [5]; in the assay with LoVo [6]) was over 20 µM throughout. Moreover, the IC50 (in the assay on LoVo [7]; in the assay on Jurkat [8]; in the assay on Jurkat [9]; in assay [10]; in the assay with LoVo [11]; in the assay on K562 [12]) was over 20 µM throughout.

With `O=c1ccc2ccc3occc3c2o1` [ANGELICIN], the IC50 is over 20 µM with K562 [1]; over 20 µM in [2]; over 20 µM with LoVo [7]; over 20 µM with Jurkat [8]; 4.2 µM in assay [10].

On to `CCOC(=O)c1[nH]c(C)c2c1CCc1cc(C(=O)OCC)c(=O)oc1-2`, for which the IC50 (in the assay on K562 [1]; in assay [2]; with K562 [3]; in assay [4]; with Jurkat [5]; with LoVo [6]) was over 20 µM in each case. Moreover, the IC50 (in the assay on LoVo [7]; in the assay with Jurkat [8]; with Jurkat [9]; in assay [10]; with LoVo [11]; with K562 [12]) was over 20 µM throughout.

On to `CCOC(=O)c1cc2c(oc1=O)-c1c(c(C(=O)OCC)n(Cc3ccc(C)cc3)c1C)CC2`, for which the IC50 was over 20 µM in the assay with K562 [1]; over 20 µM in assay [2]; 13.5 µM in the assay with K562 [3]; 17 µM in [4]; 12.8 µM in the assay with Jurkat [5]; over 20 µM with LoVo [6]. Besides, the IC50 with LoVo [7] is over 20 µM; with Jurkat [8], over 20 µM; with Jurkat [9] it was 16.1 µM; in assay [10], over 20 µM; in the assay on LoVo [11], 15 µM; with K562 [12], 9.3 µM.
